How the values were obtained:
Type in all cases: functional
OVCAR-3 = assay: Cytotoxicity against human OVCAR-3 cells
K562 [1] = assay: Cell cycle arrest in human K562 cells by accumulation at G0/G1 phase cell at 50 uM after 24 hrs relative to control
Summary of the method: (§1)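 K-562 cells (RPMI 1640, 10% fetal calf serum, 37 °C, 5% CO2) exposed 24 h, pelleted, fixed in ice-cold 70% ethanol 30 min, RNase A (1 mg/ml) 37 °C 30 min, propidium iodide stain 30 min at room temperature in the dark; DNA content of 10,000 events by flow cytometry; phase and sub-G1 percentages compared with untreated control.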

K562 [2] = assay: Cytotoxicity against human K562 cells
LOX IMVI = assay: Cytotoxicity against human LOX IMVI cells
DU-145 = assay: Cytotoxicity against human DU145 cells
MDA-MB-435 = assay: Cytotoxicity against human MDA-MB-435 cells
K562 [3] = assay: Induction of apoptosis in human K562 cells assessed as accumulation at subG1 phase at 50 uM after 24 hrs relative to control; summary of the method: as §1
K562 [4] = assay: Cell cycle arrest in human K562 cells by accumulation at S phase cell at 50 uM after 24 hrs relative to control; summary of the method: as §1
SF-295 = assay: Cytotoxicity against human SF295 cells
HCT-15 = assay: Cytotoxicity against human HCT15 cells
K562 [5] = assay: Cell cycle arrest in human K562 cells by accumulation at G2/M phase cell at 50 uM after 24 hrs relative to control; summary of the method: as §1
MDA-MB-231 = assay: Cytotoxicity against human MDA-MB-231 cells
M14 = assay: Cytotoxicity against human M14 cells
SK-OV-3 = assay: Cytotoxicity against human SKOV3 cells
SR = assay: Cytotoxicity against human SR cells

What does the source list for `N#Cc1ccc(C#Cc2ccccc2C#CCCCCO)cc1`?
GI50 (OVCAR-3): 19.9 µM; Activity (K562 [1]): 51.2%; GI50 (K562 [2]): 21.7 µM; GI50 (LOX IMVI): 18.3 µM; GI50 (DU-145): 16 µM; GI50 (MDA-MB-435): 18.9 µM; Activity (K562 [3]): 5.65%; Activity (K562 [4]): 38%; GI50 (SF-295): 21.5 µM; GI50 (HCT-15): 15.6 µM; Activity (K562 [5]): 10.8%

What does the source list for `OCC#Cc1ccccc1C#Cc1ccccc1`?
GI50 (K562 [2]): 26 µM; GI50 (MDA-MB-231): 3.26 µM; GI50 (M14): 10.6 µM; GI50 (DU-145): 14.9 µM; GI50 (SK-OV-3): 16.6 µM; GI50 (SF-295): 20.6 µM

Which results are given for `OCCCCC#Cc1ccccc1C#Cc1cccs1`?
GI50 (OVCAR-3): 15 µM; Activity (K562 [1]): 22.7%; GI50 (K562 [2]): 20.3 µM; GI50 (LOX IMVI): 13.9 µM; GI50 (DU-145): 13 µM; GI50 (MDA-MB-435): 16.6 µM; Activity (K562 [3]): 5.23%; Activity (K562 [4]): 47.5%; GI50 (SF-295): 19 µM; GI50 (HCT-15): 13.1 µM; Activity (K562 [5]): 29.8%; GI50 (SR): 1.8 µM

How did the GI50 (OVCAR-3) turn out when `OCCCCC#Cc1ccccc1C#Cc1ccccn1` was run?
Its GI50 is 26.1 µM.

What about the Activity (K562 [1]) of the same molecule?
The Activity was 30.4%.

What about the GI50 (K562 [2]) of the same molecule?
Its GI50 is 29 µM.

What about the GI50 (LOX IMVI) of the same molecule?
Its GI50 is 27.7 µM.

And the GI50 (DU-145)?
Its GI50 is 9.8 µM.

And the GI50 (MDA-MB-435)?
The GI50 was 25.1 µM.

What about the Activity (K562 [3]) of the same molecule?
The Activity was 4.4%.

What about the Activity (K562 [4]) of the same molecule?
Its Activity is 52.6%.

What about the GI50 (SF-295) of the same molecule?
Its GI50 is 21.8 µM.

And the GI50 (HCT-15)?
The GI50 was 29.8 µM.

What about the Activity (K562 [5]) of the same molecule?
The Activity was 17%.

And the GI50 (SR)?
The GI50 was 25.5 µM.

Which results are given for `OCCCCC#Cc1ccccc1C#Cc1cccc(O)c1`?
GI50 (OVCAR-3): 20 µM; Activity (K562 [1]): 26.7%; GI50 (K562 [2]): 19.2 µM; GI50 (LOX IMVI): 16.7 µM; GI50 (DU-145): 17.4 µM; GI50 (MDA-MB-435): 16.1 µM; Activity (K562 [3]): 18.25%; Activity (K562 [4]): 37.1%; GI50 (SF-295): 21 µM; GI50 (HCT-15): 13.6 µM; Activity (K562 [5]): 36.2%

Which GI50 (K562 [2]) does the source give for `OCCCCC#Cc1ccccc1C#Cc1ccccc1` here?
Its GI50 is 21.1 µM.

And the GI50 (MDA-MB-231)?
Its GI50 is 4.29 µM.

And the GI50 (M14)?
Its GI50 is 10 µM.

And the GI50 (DU-145)?
The GI50 was 5.22 µM.

What about the GI50 (SK-OV-3) of the same molecule?
Its GI50 is 10.7 µM.

And the GI50 (SF-295)?
Its GI50 is 0.15 µM.

What does the source list for `COc1cccc(C#Cc2ccccc2C#CCCCCO)c1`?
GI50 (OVCAR-3): 10.7 µM; Activity (K562 [1]): 3.4%; GI50 (K562 [2]): 1.8 µM; GI50 (LOX IMVI): 6.3 µM; GI50 (DU-145): 4.1 µM; GI50 (MDA-MB-435): 1.9 µM; Activity (K562 [3]): 10.81%; Activity (K562 [4]): 11.9%; GI50 (SF-295): 7.9 µM; GI50 (HCT-15): 3.6 µM; Activity (K562 [5]): 84.6%; GI50 (SR): 1.9 µM
